# Measured values: ChEMBL document CHEMBL2424622, “Development of amino-pyrimidine inhibitors of c-Jun N-terminal kinase (JNK): kinase profiling guided optimization of a 1,2,3-benzotriazole lead” (Bioorg Med Chem Lett, 2013)
# Assays:
# [1] = molecular target: SRSF protein kinase 1 (Homo sapiens) (UniProt Q96SB4); assay: Competitive binding affinity to SRPK1 (unknown origin) at 10 uM in presence of ATP relative to control
# [2] = molecular target: T1, Muscle, skeletal receptor tyrosine-protein kinase (Homo sapiens) (UniProt O15146); assay: Competitive binding affinity to MUSK (unknown origin) at 10 uM in presence of ATP relative to control
# T1 sequence (whole entry): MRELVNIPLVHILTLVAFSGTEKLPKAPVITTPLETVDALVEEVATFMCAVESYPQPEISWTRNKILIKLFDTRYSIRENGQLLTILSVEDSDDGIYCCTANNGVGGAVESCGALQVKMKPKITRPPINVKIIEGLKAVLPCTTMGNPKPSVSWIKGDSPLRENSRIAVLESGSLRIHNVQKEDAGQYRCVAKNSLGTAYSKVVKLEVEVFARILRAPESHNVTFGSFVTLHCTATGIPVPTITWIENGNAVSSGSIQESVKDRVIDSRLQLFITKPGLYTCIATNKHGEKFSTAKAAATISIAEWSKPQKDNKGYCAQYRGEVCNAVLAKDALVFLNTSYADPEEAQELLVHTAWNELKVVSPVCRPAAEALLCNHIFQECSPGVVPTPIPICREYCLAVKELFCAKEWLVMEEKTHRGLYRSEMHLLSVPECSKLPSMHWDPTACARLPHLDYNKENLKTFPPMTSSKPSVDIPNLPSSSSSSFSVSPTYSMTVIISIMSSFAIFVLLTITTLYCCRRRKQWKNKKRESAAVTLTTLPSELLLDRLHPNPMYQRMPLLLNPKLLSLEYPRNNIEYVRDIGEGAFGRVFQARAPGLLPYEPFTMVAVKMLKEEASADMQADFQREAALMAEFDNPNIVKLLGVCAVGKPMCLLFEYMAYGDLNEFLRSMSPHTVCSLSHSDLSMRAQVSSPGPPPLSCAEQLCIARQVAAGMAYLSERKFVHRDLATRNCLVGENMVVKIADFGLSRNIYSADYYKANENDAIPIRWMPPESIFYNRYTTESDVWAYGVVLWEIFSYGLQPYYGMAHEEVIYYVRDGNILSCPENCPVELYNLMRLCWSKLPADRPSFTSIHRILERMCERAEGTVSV
# Procedure, shortened: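 In vitro ATP-site competition binding assay across a diverse panel of 128 kinases, with compound tested at a single concentration. Kinase selectivity scores (S15) were calculated from the panel profiles.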
# [3] = molecular target: T2, Mitogen-activated protein kinase kinase kinase 5 (Homo sapiens) (UniProt Q99683); assay: Competitive binding affinity to MAP3K5 (unknown origin) at 10 uM in presence of ATP relative to control
# T2 sequence (whole entry): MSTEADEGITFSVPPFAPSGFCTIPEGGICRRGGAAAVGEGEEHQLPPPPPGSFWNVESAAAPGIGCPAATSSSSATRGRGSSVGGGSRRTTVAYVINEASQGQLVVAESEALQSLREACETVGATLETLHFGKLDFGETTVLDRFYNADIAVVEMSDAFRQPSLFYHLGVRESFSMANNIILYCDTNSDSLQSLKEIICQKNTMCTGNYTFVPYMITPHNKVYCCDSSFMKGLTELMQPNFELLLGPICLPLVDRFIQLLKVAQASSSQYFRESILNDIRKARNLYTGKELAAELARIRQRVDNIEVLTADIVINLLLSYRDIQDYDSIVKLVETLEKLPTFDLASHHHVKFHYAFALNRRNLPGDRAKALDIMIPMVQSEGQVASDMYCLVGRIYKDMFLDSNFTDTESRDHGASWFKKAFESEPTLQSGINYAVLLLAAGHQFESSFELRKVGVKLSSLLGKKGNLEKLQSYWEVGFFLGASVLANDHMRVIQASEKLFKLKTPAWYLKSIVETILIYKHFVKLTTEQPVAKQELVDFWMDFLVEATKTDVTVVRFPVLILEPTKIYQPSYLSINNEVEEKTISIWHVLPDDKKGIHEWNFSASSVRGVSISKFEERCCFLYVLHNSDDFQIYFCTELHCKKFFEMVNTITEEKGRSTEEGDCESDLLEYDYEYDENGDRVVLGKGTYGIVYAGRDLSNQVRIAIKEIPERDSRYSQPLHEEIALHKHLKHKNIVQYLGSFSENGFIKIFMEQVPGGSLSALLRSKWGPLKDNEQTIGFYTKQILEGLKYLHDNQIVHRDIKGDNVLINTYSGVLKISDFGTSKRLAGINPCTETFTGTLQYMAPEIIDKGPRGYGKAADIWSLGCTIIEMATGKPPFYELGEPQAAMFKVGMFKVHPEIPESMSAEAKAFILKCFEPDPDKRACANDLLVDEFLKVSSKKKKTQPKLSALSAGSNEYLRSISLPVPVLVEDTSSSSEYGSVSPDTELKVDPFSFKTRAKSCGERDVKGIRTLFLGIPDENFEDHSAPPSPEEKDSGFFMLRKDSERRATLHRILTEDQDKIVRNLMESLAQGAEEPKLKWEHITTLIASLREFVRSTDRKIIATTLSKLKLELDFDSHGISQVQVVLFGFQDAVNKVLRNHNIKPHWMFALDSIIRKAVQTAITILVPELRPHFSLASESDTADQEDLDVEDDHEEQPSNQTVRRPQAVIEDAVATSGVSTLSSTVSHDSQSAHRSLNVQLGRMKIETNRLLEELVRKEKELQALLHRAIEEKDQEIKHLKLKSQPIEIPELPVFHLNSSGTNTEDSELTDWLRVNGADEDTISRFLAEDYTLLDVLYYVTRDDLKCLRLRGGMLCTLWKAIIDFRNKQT
# [4] = molecular target: Maternal embryonic leucine zipper kinase (Homo sapiens) (UniProt Q14680); assay: Competitive binding affinity to MELK (unknown origin) at 10 uM in presence of ATP relative to control
# Sequence of Maternal embryonic leucine zipper kinase (Homo sapiens) (Q14680 whole entry, looked up): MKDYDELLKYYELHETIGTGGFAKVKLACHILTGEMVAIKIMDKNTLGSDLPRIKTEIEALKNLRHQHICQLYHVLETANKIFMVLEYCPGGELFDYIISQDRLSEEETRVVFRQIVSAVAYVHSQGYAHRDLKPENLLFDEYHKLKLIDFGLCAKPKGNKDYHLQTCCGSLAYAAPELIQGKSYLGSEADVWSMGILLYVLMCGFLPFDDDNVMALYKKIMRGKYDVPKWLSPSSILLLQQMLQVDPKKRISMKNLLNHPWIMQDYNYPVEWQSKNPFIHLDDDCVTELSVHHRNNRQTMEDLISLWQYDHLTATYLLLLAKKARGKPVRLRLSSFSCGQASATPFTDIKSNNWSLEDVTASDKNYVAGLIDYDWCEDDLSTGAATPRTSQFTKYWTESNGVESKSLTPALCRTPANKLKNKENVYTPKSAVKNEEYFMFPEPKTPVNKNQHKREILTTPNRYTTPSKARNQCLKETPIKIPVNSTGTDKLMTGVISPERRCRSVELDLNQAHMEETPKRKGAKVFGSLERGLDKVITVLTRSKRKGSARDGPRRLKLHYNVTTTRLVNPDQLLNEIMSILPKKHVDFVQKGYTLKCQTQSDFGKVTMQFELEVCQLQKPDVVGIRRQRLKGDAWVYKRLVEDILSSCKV
# [5] = molecular target: Activin receptor type-2B (Homo sapiens) (UniProt Q13705); assay: Competitive binding affinity to ACVR2B (unknown origin) at 10 uM in presence of ATP relative to control
# Sequence of Activin receptor type-2B (Homo sapiens) (Q13705 whole entry): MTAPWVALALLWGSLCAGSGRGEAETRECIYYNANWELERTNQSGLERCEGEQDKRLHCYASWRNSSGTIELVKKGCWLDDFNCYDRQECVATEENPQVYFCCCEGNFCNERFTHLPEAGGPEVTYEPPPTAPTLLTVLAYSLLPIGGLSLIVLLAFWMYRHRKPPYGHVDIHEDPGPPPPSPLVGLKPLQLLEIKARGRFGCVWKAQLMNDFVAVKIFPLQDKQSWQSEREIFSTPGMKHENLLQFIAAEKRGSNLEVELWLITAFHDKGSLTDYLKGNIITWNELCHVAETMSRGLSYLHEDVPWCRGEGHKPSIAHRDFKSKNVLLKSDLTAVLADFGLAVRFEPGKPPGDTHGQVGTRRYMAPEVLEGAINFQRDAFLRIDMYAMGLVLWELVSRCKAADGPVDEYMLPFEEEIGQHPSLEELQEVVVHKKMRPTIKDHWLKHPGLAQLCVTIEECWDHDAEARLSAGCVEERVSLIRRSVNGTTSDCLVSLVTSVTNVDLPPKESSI
# [6] = molecular target: T3, Serine/threonine-protein kinase STK11 (Homo sapiens) (UniProt Q15831); assay: Competitive binding affinity to STK11 (unknown origin) at 10 uM in presence of ATP relative to control
# T3 sequence (whole entry): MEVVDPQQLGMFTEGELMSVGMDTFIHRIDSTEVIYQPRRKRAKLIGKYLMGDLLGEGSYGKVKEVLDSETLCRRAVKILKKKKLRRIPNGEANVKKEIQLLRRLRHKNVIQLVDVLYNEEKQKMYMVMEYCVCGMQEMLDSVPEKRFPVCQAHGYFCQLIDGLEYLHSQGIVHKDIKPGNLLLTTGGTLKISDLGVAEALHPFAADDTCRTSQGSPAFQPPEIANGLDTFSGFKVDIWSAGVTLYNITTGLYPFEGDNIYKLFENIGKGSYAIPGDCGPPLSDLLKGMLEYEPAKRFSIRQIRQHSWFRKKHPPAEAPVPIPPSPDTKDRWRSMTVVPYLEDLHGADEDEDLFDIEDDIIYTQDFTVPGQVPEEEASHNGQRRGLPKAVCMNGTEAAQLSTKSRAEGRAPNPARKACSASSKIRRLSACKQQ
# Sequence of SRSF protein kinase 1 (Homo sapiens) (Q96SB4 whole entry): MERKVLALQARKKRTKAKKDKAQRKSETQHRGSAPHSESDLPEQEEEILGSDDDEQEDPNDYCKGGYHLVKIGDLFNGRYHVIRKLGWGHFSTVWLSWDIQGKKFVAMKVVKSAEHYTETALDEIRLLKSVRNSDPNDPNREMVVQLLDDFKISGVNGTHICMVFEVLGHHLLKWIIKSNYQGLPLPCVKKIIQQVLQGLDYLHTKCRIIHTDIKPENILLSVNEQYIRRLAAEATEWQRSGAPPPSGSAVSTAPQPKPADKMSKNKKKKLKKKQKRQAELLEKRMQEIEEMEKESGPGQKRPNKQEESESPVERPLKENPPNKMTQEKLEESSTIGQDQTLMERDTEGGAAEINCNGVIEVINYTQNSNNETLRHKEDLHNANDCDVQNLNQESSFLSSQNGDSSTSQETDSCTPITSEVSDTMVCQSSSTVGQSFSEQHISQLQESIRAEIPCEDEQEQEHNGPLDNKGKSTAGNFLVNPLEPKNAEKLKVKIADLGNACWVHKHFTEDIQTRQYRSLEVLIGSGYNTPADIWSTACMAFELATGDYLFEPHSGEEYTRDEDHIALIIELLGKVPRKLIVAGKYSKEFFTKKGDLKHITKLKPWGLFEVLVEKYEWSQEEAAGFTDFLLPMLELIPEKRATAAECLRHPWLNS
Structure (SMILES),inhibition [1] [%],inhibition [2] [%],inhibition [3] [%],inhibition [4] [%],inhibition [5] [%],inhibition [6] [%]
O[C@H]1CC[C@H](Nc2nccc(-n3ccc4ccccc43)n2)CC1,< 50,< 50,< 50,< 50,< 50,–
N[C@H]1CC[C@H](Nc2nccc(-n3nnc4ccccc43)n2)CC1,–,–,–,–,–,98
O[C@H]1CC[C@H](Nc2nccc(-n3nnc4ccccc43)n2)CC1,< 50,< 50,< 50,94,74,–
O[C@H]1CC[C@H](Nc2nccc(-n3ncc4ccccc43)n2)CC1,< 50,< 50,< 50,74,< 50,–
O=C([C@H]1CC[C@H](Nc2nccc(-n3nnc4ccccc43)n2)CC1)N1CCOCC1,–,–,–,–,–,< 50
O[C@H]1CC[C@H](Nc2nccc(-c3n[nH]c4ccccc34)n2)CC1,100,< 50,–,94,< 50,–
